The text below walks through data of ChEMBL document CHEMBL4190282, “The Conjugated Double Bond of Coniferyl Aldehyde Is Essential for Heat Shock Factor 1 Mediated Cytotoprotection” (J Nat Prod, 2017).

Activity calls are given as the source filed them. The rule behind the calls is not given here.

Series [1] addresses T1, Heat shock factor protein 1 (Homo sapiens) (UniProt Q00613).
T1 sequence (whole entry): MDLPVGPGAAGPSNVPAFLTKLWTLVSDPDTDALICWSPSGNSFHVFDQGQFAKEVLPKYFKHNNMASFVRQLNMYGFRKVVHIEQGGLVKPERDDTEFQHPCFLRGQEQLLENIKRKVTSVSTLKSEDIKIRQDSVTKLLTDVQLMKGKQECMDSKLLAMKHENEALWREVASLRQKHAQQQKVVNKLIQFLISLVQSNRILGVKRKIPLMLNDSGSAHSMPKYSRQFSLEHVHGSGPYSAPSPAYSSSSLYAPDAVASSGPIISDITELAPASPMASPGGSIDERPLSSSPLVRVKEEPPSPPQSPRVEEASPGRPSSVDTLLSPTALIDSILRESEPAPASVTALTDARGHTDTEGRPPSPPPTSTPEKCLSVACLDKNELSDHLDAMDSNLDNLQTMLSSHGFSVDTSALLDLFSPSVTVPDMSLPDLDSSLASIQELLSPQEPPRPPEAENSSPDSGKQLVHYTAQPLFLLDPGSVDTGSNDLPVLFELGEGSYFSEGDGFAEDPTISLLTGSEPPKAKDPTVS
The experiment in a line: Activation of HSF1 in human NCI-H460 cells expressing pGL4-hsp25 construct assessed as upregulation of hsp25 promoter activity at 10 to 30 uM after 12 hrs by luciferase reporter gene assay. It is filed as cell-based. Summed up: (§1)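 NCI-H460 cells stably carrying hsp25 or hsp70 promoter–luciferase reporters, seeded, treated after 24 h at 10 or 30 μM and harvested 12 h later. Lysate luciferase normalized to β-galactosidase; mean of three independent experiments, fold-change vs negative control.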
(A reporter such as luciferase makes a cellular process visible.)

Series [2] concerns the target T1, Heat shock factor protein 1 (Homo sapiens). In words: Activation of HSF1 in human NCI-H460 cells expressing pGL4-hsp70 construct assessed as upregulation of hsp70 promoter activity at 10 to 30 uM after 12 hrs by luciferase reporter gene assay. In kind it is cell-based. In outline:
as §1

The next series deals with NCI-H460. In words: Upregulation of HSF1 protein level in human NCI-H460 cells at 10 to 30 uM after 12 hrs by Western blot analysis. It is filed as functional, cell-based. In outline: (§2)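 NCI-H460 cells treated 12 h at 10 or 30 μM; HSF1, HSP27 and HSP70 detected by Western blot.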
On the technique in general: Immunoblotting shows a protein as a band on a membrane.

The target in series [3] is T1, Heat shock factor protein 1 (Homo sapiens). In words: Activation of HSF1 in human NCI-H460 cells assessed as upregulation of HSP25 protein levels at 10 to 30 uM after 12 hrs by Western blot analysis. In kind it is cell-based. Summed up:
as §2

Series [4] has the same target. The experiment in a line: Activation of HSF1 in human NCI-H460 cells assessed as upregulation of HSP70 protein levels at 10 to 30 uM after 12 hrs by Western blot analysis. It is filed as cell-based. Summed up: as §2
The target is the same in series [5]. The experiment in a line: Activation of HSF1 in human NCI-H460 cells assessed as upregulation of HSP25 protein levels at 1 uM after 12 hrs by Western blot analysis. In kind it is cell-based. Summed up:
(§3)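 Cells were grown to 30% confluence and treated for 12 h. Equal protein amounts were lysed and cleared at 13 000 rpm for 30 min at 4 °C, then boiled in sample buffer for 5 min. Proteins were resolved by 8% or 12% SDS-PAGE and transferred to nitrocellulose. Membranes were blocked in 5% milk/PBST, given primary antibody for 18 h at 4 °C and an HRP secondary, and developed by ECL.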

Series [6] has the same target. The experiment in a line: Activation of HSF1 in human NCI-H460 cells assessed as upregulation of HSP70 protein levels at 1 uM after 12 hrs by Western blot analysis. In kind it is cell-based. Summed up: as §3
In the next series the test system is L132. In words: Cytotoxicity against human L-132 cells assessed as reduction in cell viability up to 20 uM after 24 hrs by MTT assay. It is filed as cell-based. Particulars: l132, 24 h. Summed up:
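L132 cells treated 24 h at indicated doses up to 20 μM. MTT (5 mg/mL in PBS) 4 h at 37 °C, formazan dissolved in DMSO, absorbance at 540 nm converted to cell number via calibration curve. Celastrol positive control.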
(In general: Tetrazolium dyes change colour on reduction, which living cells bring about.)

For the molecule `COc1cc(CCC=O)ccc1O`, the outcome (in series [1]; in series [2]; in the series on NCI-H460; in series [3]; in series [4]) was inactive.

`CC1=C(O)C(=O)C=C2C1=CC=C1[C@@]2(C)CC[C@@]2(C)[C@@H]3C[C@](C)(C(=O)O)CC[C@]3(C)CC[C@]12C` [CELASTROL]: the outcome in series [5] and in series [6] was Active. Further, the Activity entry in the series on L132 is given as “Toxic”.

Take `COc1cc(CCCO)ccc1O`: the result (in series [1]; in series [2]; with NCI-H460; in series [3]; in series [4]) was inactive.
